Paper PMC9636331 (Blood Advances, 2022)
Values joined by “and” are separate entries in the source; they are usually repeats but may differ in a detail not shown here. Equal entries are not always repeated. “Also recorded” adds a separate entry of the source.

Assays:
PNH-type RBCs = experiment: Flow cytometry of PNH-type RBCs and C3 fragment deposition on RBCs; type: in vivo, human
fragment Bb = experiment: Circulating fragment of factor B; type: in vivo, human; details: after the first dose of 25 mg twice daily or higher
Summary of the method: (§1)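 Adult PNH patients, randomized 1:1, took the test compound 25 mg twice daily for 4 weeks then 100 mg twice daily (cohort 1), or 50 mg then 200 mg twice daily (cohort 2). Alternative-pathway target engagement was measured as circulating fragment Bb and by Wieslab assay. Sigmoid Emax models related both to individual steady-state Ctrough at baseline and after 4 weeks at each dose (days 29, 57).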

[1] = tested on: PNH patients with active hemolysis; experiment: Safety and tolerability; type: in vivo, human
[2] = ref data on file, cited from earlier work
[3] = tested on: PNH patients with persistent hemolysis despite ongoing treatment with eculizumab; details: add-on to eculizumab, week 13; cited from earlier work
[4] = tested on: PNH patients with active hemolysis; experiment: Serum LDH levels, phase 2 study of iptacopan monotherapy; type: in vivo, human; details: cohort 2 (50/200 mg bid), until week 12
Summary of the method: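 Primary endpoint: serum LDH reduction ≥60% from baseline, or LDH below ULN, at any time up to week 12. Baseline was the mean of the last 3 screening values before randomization. If LDH had not fallen ≥40% by day 15, the dose was to be raised from day 17, and raised further for cohort 1 at day 29, with a maximum of 200 mg twice daily.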

[5] = Plasma pharmacokinetics of iptacopan; type: in vivo, human
Summary of the method: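 Plasma samples were taken predose on days 2, 15, 29 and 57, and at 0.25, 1, 2, 4 and 6 h post-dose on days 29 and 57. Doses were 25/50 mg twice daily for 4 weeks, then 100/200 mg twice daily. Assay was validated LC-MS/MS, LLOQ approximately 1 ng/mL. Cmax, AUC, Ctrough and Tmax were derived noncompartmentally.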

[6] = tested on: PNH patients with active hemolysis; experiment: Hb and other markers of hemolysis; type: in vivo, human
Summary of the method: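 Secondary hemolysis markers (total and free Hb, bilirubin, reticulocyte count, RBC count, haptoglobin) were measured in PNH patients over 12 weeks of twice-daily test compound. Dosing was 25 mg for 4 weeks then 100 mg (cohort 1), or 50 mg then 200 mg (cohort 2). Baseline for each variable was the mean of all pretreatment values.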

[7] = tested on: complement alternative pathway; experiment: Wieslab complement assay; type: in vivo, human; details: 200 mg twice daily; data not shown
Summary of the method: as §1

[8] = until data cutoff, listed as iptacopan
[9] = nonclinical and phase 1 studies

Structure (SMILES): CCO[C@H]1CCN(Cc2c(OC)cc(C)c3[nH]ccc23)[C@H](c2ccc(C(=O)O)cc2)C1 [Iptacopan]
- Clone size (PNH red blood cells, type II+III) (%), mean, Raw (PNH-type RBCs; Week 12, 25 mg/100 mg (cohort 1), baseline 33.6): 82.9%
- Clone size (PNH red blood cells, type II+III) (%), mean, Raw (PNH-type RBCs; Week 12, 50 mg/200 mg (cohort 2), baseline 49.1): 91.1%
- Effect on C3d deposition on RBC (PNH-type RBCs; both cohorts): near-total abrogation of C3d deposition on RBC
- Bb levels (fragment Bb): decreased rapidly
- AE by preferred term: Abdominal discomfort ([1]; 25 mg/100 mg, n = 7): 2 (28.6) n (%)
- AE by preferred term: Blood alkaline phosphatase increased ([1]; 25 mg/100 mg, n = 7): 1 (14.3) n (%)
- AE by preferred term: Cough ([1]; 25 mg/100 mg, n = 7): 2 (28.6) n (%)
- AE by preferred term: Headache ([1]; 25 mg/100 mg, n = 7): 1 (14.3) n (%)
- AE by preferred term: Oropharyngeal pain ([1]; 25 mg/100 mg, n = 7): 2 (28.6) n (%)
- AE by preferred term: Pyrexia ([1]; 25 mg/100 mg, n = 7): 2 (28.6) n (%)
- AE by preferred term: Upper respiratory tract infection ([1]; 25 mg/100 mg, n = 7): 2 (28.6) n (%)
- AEs leading to discontinuation of study treatment, number of events (nE) ([1]; 25 mg/100 mg, n = 7): 0
- AEs leading to discontinuation of study treatment, number of patients ([1]; 25 mg/100 mg, n = 7): 0 nS (%)
- AEs of mild intensity, number of events (nE) ([1]; 25 mg/100 mg, n = 7): 29
- AEs of mild intensity, number of patients ([1]; 25 mg/100 mg, n = 7): 4 (57.1) nS (%)
- AEs of moderate intensity, number of events (nE) ([1]; 25 mg/100 mg, n = 7): 2
- AEs of moderate intensity, number of patients ([1]; 25 mg/100 mg, n = 7): 1 (14.3) nS (%)
- AEs of severe/serious intensity, number of events (nE) ([1]; 25 mg/100 mg, n = 7): 0
- AEs of severe/serious intensity, number of patients ([1]; 25 mg/100 mg, n = 7): 0 nS (%)
- Study drug-related AEs leading to discontinuation of study treatment, number of events (nE) ([1]; 25 mg/100 mg, n = 7): 0
- Study drug-related AEs leading to discontinuation of study treatment, number of patients ([1]; 25 mg/100 mg, n = 7): 0 nS (%)
- Study drug-related AEs, number of events (nE) ([1]; 25 mg/100 mg, n = 7): 6
- Study drug-related AEs, number of patients ([1]; 25 mg/100 mg, n = 7): 1 (14.3) nS (%)
- Total AEs, number of events (nE) ([1]; 25 mg/100 mg, n = 7): 31
- Total AEs, number of patients ([1]; 25 mg/100 mg, n = 7): 4 (57.1) nS (%)
- AE by preferred term: Abdominal discomfort ([1]; 50 mg/200 mg, n = 6): 0 n (%)
- AE by preferred term: Blood alkaline phosphatase increased ([1]; 50 mg/200 mg, n = 6): 1 (16.7) n (%)
- AE by preferred term: Headache ([1]; 50 mg/200 mg, n = 6): 3 (50.0) n (%)
- AE by preferred term: Oropharyngeal pain ([1]; 50 mg/200 mg, n = 6): 0 n (%)
- AE by preferred term: Pyrexia ([1]; 50 mg/200 mg, n = 6): 0 n (%)
- AE by preferred term: Upper respiratory tract infection ([1]; 50 mg/200 mg, n = 6): 0 n (%)
- AEs leading to discontinuation of study treatment, number of events (nE) ([1]; 50 mg/200 mg, n = 6): 1
- AEs leading to discontinuation of study treatment, number of patients ([1]; 50 mg/200 mg, n = 6): 1 (16.7) nS (%)
- AEs of mild intensity, number of events (nE) ([1]; 50 mg/200 mg, n = 6): 6
- AEs of mild intensity, number of patients ([1]; 50 mg/200 mg, n = 6): 4 (66.7) nS (%)
- AEs of moderate intensity, number of events (nE) ([1]; 50 mg/200 mg, n = 6): 1
- AEs of moderate intensity, number of patients ([1]; 50 mg/200 mg, n = 6): 1 (16.7) nS (%)
- AEs of severe/serious intensity, number of events (nE) ([1]; 50 mg/200 mg, n = 6): 0
- AEs of severe/serious intensity, number of patients ([1]; 50 mg/200 mg, n = 6): 0 nS (%)
- Study drug-related AEs leading to discontinuation of study treatment, number of events (nE) ([1]; 50 mg/200 mg, n = 6): 1
- Study drug-related AEs leading to discontinuation of study treatment, number of patients ([1]; 50 mg/200 mg, n = 6): 1 (16.7) nS (%)
- Study drug-related AEs, number of events (nE) ([1]; 50 mg/200 mg, n = 6): 3
- Study drug-related AEs, number of patients ([1]; 50 mg/200 mg, n = 6): 3 (50.0) nS (%)
- Total AEs, number of events (nE) ([1]; 50 mg/200 mg, n = 6): 7
- Total AEs, number of patients ([1]; 50 mg/200 mg, n = 6): 5 (83.3) nS (%)
- Deaths ([1]; 13 patients, until data cutoff): No deaths
- Tolerability ([1]; 13 patients, until data cutoff): overall well-tolerated and safe
- Tolerability ([1]; 13 patients, until data cutoff, listed as iptacopan): safe and well-tolerated
- AE by preferred term: Abdominal discomfort ([1]; Total, n = 13): 2 (15.4) n (%)
- AE by preferred term: Blood alkaline phosphatase increased ([1]; Total, n = 13): 2 (15.4) n (%)
- AE by preferred term: Cough ([1]; Total, n = 13): 2 (15.4) n (%)
- AE by preferred term: Headache ([1]; Total, n = 13): 4 (30.8) n (%)
- AE by preferred term: Oropharyngeal pain ([1]; Total, n = 13): 2 (15.4) n (%)
- AE by preferred term: Pyrexia ([1]; Total, n = 13): 2 (15.4) n (%)
- AE by preferred term: Upper respiratory tract infection ([1]; Total, n = 13): 2 (15.4) n (%)
- AEs leading to discontinuation of study treatment, number of events (nE) ([1]; Total, n = 13): 1
- AEs leading to discontinuation of study treatment, number of patients ([1]; Total, n = 13): 1 (7.7) nS (%)
- AEs of mild intensity, number of events (nE) ([1]; Total, n = 13): 35
- AEs of mild intensity, number of patients ([1]; Total, n = 13): 8 (61.5) nS (%)
- AEs of moderate intensity, number of events (nE) ([1]; Total, n = 13): 3
- AEs of moderate intensity, number of patients ([1]; Total, n = 13): 2 (15.4) nS (%)
- AEs of severe/serious intensity, number of events (nE) ([1]; Total, n = 13): 0
- AEs of severe/serious intensity, number of patients ([1]; Total, n = 13): 0 nS (%)
- Study drug-related AEs leading to discontinuation of study treatment, number of events (nE) ([1]; Total, n = 13): 1
- Study drug-related AEs leading to discontinuation of study treatment, number of patients ([1]; Total, n = 13): 1 (7.7) nS (%)
- Study drug-related AEs, number of events (nE) ([1]; Total, n = 13): 9
- Study drug-related AEs, number of patients ([1]; Total, n = 13): 4 (30.8) nS (%)
- Total AEs, number of events (nE) ([1]; Total, n = 13): 38
- Total AEs, number of patients ([1]; Total, n = 13): 9 nS (%) and 9 (69.2) nS (%)
- Study drug-related AEs, number of patients ([1]; Total, n = 13, listed as iptacopan): 4 nS (%)
- Dose dependence of the AE profile of the 2 cohorts ([1]; in vivo): no dose-dependent changes in the AE profile
- Severe or serious AEs ([1]; until data cutoff): no severe or serious AEs
- Breakthrough hemolysis [1, 8]: no breakthrough hemolysis was observed; also recorded: no thromboembolic events or breakthrough hemolysis were reported
- Severe or serious AEs [1, 8]: no severe or serious adverse events reported; also recorded: no serious nor severe AEs
- Thromboembolic events ([1]; until data cutoff, no prophylactic anticoagulation): No thromboembolic events were reported; also recorded: no thromboembolic events were observed; also recorded: no thromboembolic events or breakthrough hemolysis were reported
- Absorption [2, 9]: high absorption
- Clearance [2, 9]: moderate clearance
- Direct renal excretion (share of clearance) [2]: ~25%
- Ethnic sensitivity [2]: no ethnic sensitivity
- Food effect [2]: no food effect
- Terminal half-life in human plasma [2]: approximately 20 hours
- Effect of iptacopan add-on on hemolysis and Hb levels [3]: significant reductions in both intra- and extravascular hemolysis and transfusion-free improvements in Hb levels
- LDH levels maintained by all patients [4]: < 1.5 × ULN
- Dose proportionality of exposure (AUClast and Cmax) ([5]; 25 to 200 mg twice daily): underproportional in relationship to dose
- Mean trough level exposures ([5]; doses of ≥50 mg twice daily, steady state): ≥ 900 ng/mL
- AUC(0-t) ([5]; human, plasma, oral, 25 mg): 6290 ng·h/mL
- AUC(0-t) ([5]; human, plasma, oral, 200 mg): 19900 ng·h/mL
- Cmax ([5]; human, plasma, oral, 200 mg): 4520 ng/mL
- Patients with Hb levels above 120 g/L ([6]; week 12, both cohorts): 5
- Patients achieving reticulocyte count ≤150 × 10^9/L, number ([6]; week 12, cohort 1): 4
- Patients achieving reticulocyte count ≤150 × 10^9/L, percent ([6]; week 12, cohort 1): 66.7%
- Patients with Hb levels above 120 g/L ([6]; week 12, cohort 1): 3
- Mean bilirubin level ([6]; week 12, cohort 1, baseline 32.4): 11.7 µmol/L
- Mean Hb level ([6]; week 12, cohort 1, baseline 88.5): 115.2 g/L
- Mean reticulocyte count ([6]; week 12, cohort 1, baseline 217.6): 1.308e+11 L⁻¹
- Patients achieving reticulocyte count ≤150 × 10^9/L, number ([6]; week 12, cohort 2): 4
- Patients achieving reticulocyte count ≤150 × 10^9/L, percent ([6]; week 12, cohort 2): 100%
- Patients with Hb levels above 120 g/L ([6]; week 12, cohort 2): 2
- Mean bilirubin level ([6]; week 12, cohort 2, baseline 35.3): 14.8 µmol/L
- Mean Hb level ([6]; week 12, cohort 2, baseline 76.9): 109.0 g/L
- Mean reticulocyte count ([6]; week 12, cohort 2, baseline 211.1): 1.048e+11 L⁻¹
- Suppression of alternative pathway activity (Wieslab assay) [7]: near-maximal inhibition
